NR2E3 ag-1: human photoreceptor-specific nuclear receptor agonism; Q9Y5X4; CHO-S Gal4-NCOR/VP16-NR2E3 two-hybrid, luciferase; inhibition of corepressor binding, % at 3.98 µM; actives 0.35% (n = 360,000); AID 602229;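 active = inhibition above the mean of all tested compounds plus 3 SD, cut at about 70% in these data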;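 note: 0% = DMSO with NR2E3 transfected cells and 100% = cells lacking NR2E3 construct; higher means lower luciferase signal from less NR2E3 corepressor binding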
Target sequence (Q9Y5X4 whole entry, looked up, the tested form may be a part): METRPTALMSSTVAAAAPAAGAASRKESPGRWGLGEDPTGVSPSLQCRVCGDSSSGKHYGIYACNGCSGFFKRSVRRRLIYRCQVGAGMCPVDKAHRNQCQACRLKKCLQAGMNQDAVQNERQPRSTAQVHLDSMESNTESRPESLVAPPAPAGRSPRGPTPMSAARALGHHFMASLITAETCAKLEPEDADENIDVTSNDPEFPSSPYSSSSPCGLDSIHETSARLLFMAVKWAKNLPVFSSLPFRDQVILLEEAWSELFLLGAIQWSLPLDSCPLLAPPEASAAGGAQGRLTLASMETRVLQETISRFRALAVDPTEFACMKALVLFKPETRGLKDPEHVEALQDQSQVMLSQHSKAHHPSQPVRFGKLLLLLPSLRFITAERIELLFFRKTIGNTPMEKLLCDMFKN
T cell HTS: modulates CD8 T cell binding to vesicles. 2C CD8+ T cell-vesicle binding, flow cytometry; stronger effect = lower value. response (vesicle binding), % at 7 µM. actives 0.068% (n = 330,000). AID 2052;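 active = response, share of CD8 T cells binding vesicles, and their 90th percentile fluorescence all below set limits, cut at about 80% in these data, passing the limit was not always enough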;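 note: values below 100% mean blocked vesicle binding to the CD8+ T cells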
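material = purified 2C TCR transgenic mouse naive CD8+ T cells | controls = Unloaded micro-vesicles (low), QL9 vesicles with 0.7% DMSO (high) | detection = cytometric PE anti-B7-1 and Alexa647 anti-CD8 signals after 1% paraformaldehyde fixation | incubation = binding step 1.5 h, 37 °C, antibody labelling 20 min, ice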
Myeloid diff MLP: myeloid differentiation induction; AID 624256; calls only at 10 µM; actives 1% (n = 360,000); ER-HoxA9 myeloid progenitors, lysozyme-GFP differentiation, flow cytometry;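 active = normalized GFP-positive differentiation at or above the plate's own cutoff, the solvent-only control mean plus 3 SD; inconclusive = no clear call, values can overlap the other calls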;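 note: cells exposed to compound for four days before flow analysis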
NR2E3 ag-2: activates human photoreceptor nuclear receptor NR2E3 | actives 0.12% (n = 320,000) | inhibition of corepressor binding, % at 4.78 µM | Q9Y5X4 | GST-NR2E3/biotin-RetCOR TR-FRET, 1536-well;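 active = percent inhibition above the cutoff of mean plus 3 SD of all tested compounds, set per screening campaign, cut at about 20% in these data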;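 note: 0% = DMSO wells and 100% = biotin wells as full block of FRET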
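Test system – NR2E3–RetCOR corepressor complex · Quantity – NR2E3 fusion 1.35 nM · Buffer or medium – Tris pH 7.5 · Incubation – Compound–protein incubation for 5 h at 4 °C · Technique – TR-FRET, Eu(K)-anti-GST donor, streptavidin-D2 acceptor, ex 340, em 617/671 nm · Evaluation – percent inhibition of 671/617 nm emission ratio versus biotin and DMSO controls · Plate – 1536-well format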
GAA850 FXN act: increases GAA850 frataxin promoter reporter activity. AID 540364. actives 0.56% (n = 360,000). activation, % at 6 µM. HEK293 lucGAA850 FXN promoter luciferase reporter, 24 h; percent of 10 µM SAHA response;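 active = activation above the average of all compounds screened plus 3 SD, cutoff fixed separately per campaign, cut at about 7.5% in these data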;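 note: 0% = DMSO wells and 100% = 10 µM SAHA wells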
GAA30 FXN cntr: counter-screen for GAA850 frataxin promoter activators: GAA30 promoter activation; shares compounds with GAA850 FXN act; HEK293 lucGAA30 FXN promoter luciferase, 24 h; DMSO = 0%, 5 µM ipriflavone = 100%; activation, % at 6 µM; actives 66% (n = 1,900); AID 588350;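 active = mean activation above the mean of solvent-only control wells plus 3 SD, cut at about 22% in these data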;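 note: counterscreen of GAA850 promoter hits where activity marks nonselective or luminescence artifacts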
GAA850 confirm: GAA850 FXN promoter activation confirmation. HEK293 lucGAA850 FXN promoter luciferase reporter, 24 h; 100% = activation by SAHA. activation, % at 6 µM. actives 86% (n = 1,900). shares compounds with GAA850 FXN act;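 active = mean activation above a set limit taken from the primary screen, cut at about 8% in these data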;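 note: 0% = DMSO wells and 100% = 10 µM SAHA wells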
Numbers without * were called inactive; i = inactive; ? = inconclusive; / = not tested or not shown; + = active, no number. Only some compounds are listed: those with a hit (about 2% of all), similar ones and a draw of the others.

SMILES | NR2E3 ag-1 | T cell HTS | Myeloid diff MLP | NR2E3 ag-2 | GAA850 FXN act | GAA30 FXN cntr | GAA850 confirm
O=C(CSc1ccccc1C(=O)O)NCC1CCCCC1 | 25 | 199 | i | 0 | 0 | / | /
COc1c(O)ccc(/C=N\NC(=O)c2ccc3c(c2)OCO3)c1[N+](=O)[O-] | -50 | 263 | i | 2 | 0 | / | /
CCCCOP(=O)(c1ccc(N(C)C)cc1)C(O)c1c(Cl)cccc1Cl (configuration not stated) | -24 | 429 | i | 0 | 16* | 17 | 11*
CC(C)(C)c1ccc(CC(=O)N2CCC2(C)C(=O)O)cc1 (configuration not stated) | 3 | / | i | / | 0 | / | /
CCCCCCCCN1C(=O)[C@H](CC(=O)N2CCOCC2)C[C@@]2(C(=O)OCC)CCCC=C12 | 1 | / | i | / | / | / | /
COc1ccccc1NC(=O)c1coc(=O)c(Br)c1 | -3 | 384 | i | -5 | 7.9* | 129* | 69*
C=CC(=O)Nc1ccc(N(C)c2ccnc(Nc3ccc(N4CCN(C)CC4)cc3)n2)cc1 | 35 | 232 | ? | / | 1 | / | /
O=c1c2oc3nc4c(cc3c2ncn1CCCc1ccccc1)CCCC4 | -55 | 495 | i | 2 | 1 | / | /
O=C(Nc1ccccc1O)c1csc2c1CCCC2 | -167 | 190 | i | 0 | 11* | 119* | 44*
Cc1nnc(SCc2cccc3ccccc23)s1 | -116 | 165 | i | 3 | 7.6* | 80* | 29*
CC(=O)OC1(C(C)=O)CCC2C3CC(Cl)C4=CC(=O)CCC4(C)C3CCC21C (configuration not stated) | 5 | / | i | / | 4 | / | /
O=C(NNC(=O)c1cccs1)c1ccccc1 | -9 | 242 | i | 3 | 1 | / | /
N#CCCN1CCN(C(=S)c2ccc(-c3ccc(Cl)c(Cl)c3)o2)CC1 | -34 | 433 | i | -2 | 8.7* | 72* | 30*
Cc1ccc(NCc2nc3ccccc3n2C)cc1 | -105 | 288 | i | 2 | 6 | / | /
O=c1[nH]c(COc2ccccc2)nc2ccccc12 | -55 | 270 | i | -5 | 4 | / | /
O=C(NCc1cccnc1)NC1(C(F)(F)F)Oc2ccc(Cl)cc2O1 (configuration not stated) | 2 | 530 | i | 2 | 12* | 26* | 18*
Cn1c(=NC(=O)c2cccc([N+](=O)[O-])c2)sc2ccccc21 | -156 | 268 | i | 4 | 9.1* | 120* | 36*
Cc1cc(C)c(NS(=O)(=O)c2cccc3cccnc23)c(C)c1 | 6 | 133 | i | 2 | -1 | / | /
CCC(CC)CN1CCN=C1Nc1ccccc1 | -30 | 268 | i | 1 | 2 | / | /
C[C@H]1c2cccc(O)c2C(O)=C2C(=O)[C@]3(O)C(O)=C(C(N)=O)C(=O)[C@@H](N(C)C)C3[C@@H](O)C21 (some centres not stated) | -17 | 460 | i | -1 | 16* | 18 | 5
COc1ccc(C2=CCCCCC2)cc1OC | -42 | / | i | / | 1 | / | /
c1ccc(Nc2nc(NCc3ccco3)c3ccccc3n2)cc1 | -17 | 171 | i | -2 | 0 | / | /
CCOc1ccccc1C(=O)N/N=C/c1c[nH]c2ccccc12 | -38 | 336 | i | 1 | 8.2* | 27* | 8.9*
Cc1cc(Br)ccc1NC(=O)CNC(=O)Cn1ncc(Cl)c(Cl)c1=O | -5 | 310 | ? | 1 | 8.7* | 1 | -16
CCCN1CCC(NC(=S)Nc2ccc([N+](=O)[O-])cc2)CC1 | -32 | 606 | i | -1 | 3 | / | /
SMILES | NR2E3 ag-1 | T cell HTS | Myeloid diff MLP | NR2E3 ag-2 | GAA850 FXN act | GAA30 FXN cntr | GAA850 confirm
Cn1c2nc3ccccc3c-2nc2ccccc21 | -52 | / | i | / | 11* | 115* | 35*
O=C(NCc1ccc(F)cc1)N1[C@H]2CC[C@@H]1C=C(c1ccc(F)cc1OCc1ccccc1)C2 | 6 | / | i | / | 1 | / | /
Cc1c(F)cccc1NS(=O)(=O)c1ccccc1C#N | 0 | 384 | i | -1 | 0 | / | /
CN(C)S(=O)(=O)n1cc(/C=C(\NC(=O)c2ccccc2Cl)C(=O)N2CCCC2)c2ccccc21 | -29 | 505 | i | 0 | 8.8* | 15 | 11*
C=CCSc1nc(N)c(NC(=O)c2ccco2)c(=O)[nH]1 | -7 | 541 | i | 6 | 14* | 28* | 9.8*
N#Cc1ccc(Nc2nc(NCc3ccccc3)nc3ccsc23)cc1 | -51 | / | i | / | 9.5* | 33* | 13*
c1ccc(Cn2c[n+](Cc3ccccc3)c3ccccc32)cc1 | -10 | 658 | ? | 1 | -1 | / | /
Nc1nonc1C(=O)NCCNCc1ccccc1OCc1ccccc1F | -5 | 301 | i | 2 | -4 | / | /
COc1ccc(C(=O)c2sc(Nc3ccccc3)nc2N)cc1 | -4 | 181 | i | / | 4 | / | /
O=C(COc1ccc(Cl)cc1[N+](=O)[O-])NC1CCCCC1 | -95 | 429 | i | 4 | 8.1* | 85* | 29*
Fc1ccccc1Nc1nc2ccccc2n2nnnc12 | -102 | 412 | i | 5 | 8.2* | 106* | 42*
O=C(Cn1ncc(Cl)c(Cl)c1=O)N1CCN(S(=O)(=O)c2ccc3ccccc3c2)CC1 | -5 | 552 | ? | 16 | 9.7* | -63 | 16*
CCOC(=O)N1CCN(C(=O)c2ccc(Cn3c(=S)[nH]c4cc5c(cc4c3=O)OCO5)cc2)CC1 | 4 | 305 | i | 2 | -9 | / | /
COc1ccc(OCCOc2ccc(C)nc2[N+](=O)[O-])cc1 | -60 | 155 | i | -1 | 7.7* | 78* | 24*
COc1cccc(C(=O)NNC(=O)Cc2ccc([N+](=O)[O-])cc2)c1 | 17 | 196 | i | 2 | 2 | / | /
CC[C@@]12C(=O)N(c3cccc(Br)c3)C(=O)N1[C@H](c1ccc(Br)cc1)[C@@H]1C(=O)N(C(C)(C)C)C(=O)[C@@H]12 | -17 | 942 | i | 1 | 11* | 45* | 17*
Brc1ccc2c(c1)-c1ccccc1C1=NCCN12 | -79 | / | i | / | 24* | 11 | 130*
CCN(CC)S(=O)(=O)c1cc(NC(=O)CN2C(=O)NC(C)(c3ccccc3)C2=O)ccc1C (configuration not stated) | -14 | 251 | i | 0 | -1 | / | /
N#Cc1c(N)nc2c(c1-c1ccccc1)CCC2 | -50 | 441 | i | 5 | 8.2* | 62* | 35*

From PubChem BioAssay
